Reference: ChEMBL document CHEMBL4680121, “Development of (4-methoxyphenyl)-1H-tetrazol-5-amine regioisomers as a new class of selective antitubercular agents” (Eur J Med Chem, 2020)
Converted amounts (≈) assume the structure as drawn.

Columns and labels:
V79 [1] = experiment: Cytotoxicity against Chinese Hamster V79 cells assessed as reduction in cell viability at 100 uM measured after 72 hrs by MTT assay; format: cell-based, Cricetulus griseus; details: v79, 72 h
Method in brief: (§1)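 MTT viability assay on cells grown in DMEM with 10% heat-inactivated FBS, penicillin/streptomycin and 20 mM HEPES at 37 °C/5% CO2. Cells were seeded at 1×10^4 per well and allowed to adhere for 24 h, then the medium was refreshed. Compounds were added at 20–140 μM for 72 h at 37 °C, followed by MTT (0.5 mg/mL in serum-free medium) for 4 h. Untreated cells served as control. IC50 is the concentration giving 50% growth inhibition versus control.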

Staphylococcus aureus [2] = experiment: Antibacterial activity against Staphylococcus aureus ATCC 6538 assessed as bacterial growth inhibition measured after 18 hrs by two-fold serial microdilution method; format: functional
Method in brief: (§2)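 Two-fold serial broth microdilution in MH II medium following modified CLSI procedures. Compounds were dissolved in DMSO and diluted in medium to at most 1% solvent, tested from 0.03125 to 512 μg/ml. Final inoculum 10^6 CFU/ml. MIC was taken as the lowest concentration with no visible growth after 18 h at 35 °C.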

[3] = tested on: Staphylococcus epidermidis; experiment: Antibacterial activity against Staphylococcus epidermidis ATCC 35984/RP62A assessed as bacterial growth inhibition measured after 18 hrs by two-fold serial microdilution method; format: functional; method in brief: as §2
[4] = tested on: Mycolicibacterium fortuitum; experiment: Antibacterial activity against Mycobacterium fortuitum assessed as inhibition of microbial growth incubated for 1 week by MABA method; format: functional; details: 168 h, time 1 weeks
Method in brief: (§3)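 Microplate Alamar Blue assay using two-fold serial microdilution in Middlebrook 7H9 broth with 10% OADC, compounds 0.125–512 µg/ml from DMSO stocks. Inoculum came from fresh LJ culture, was adjusted to McFarland 1 and diluted 1:20. Plates were incubated 1 week at 37 °C, Alamar blue was added and plates were re-incubated 24 h. MIC was the lowest concentration preventing the blue-to-pink change. Each plate carried growth and sterile controls.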

V79 [5] = experiment: Cytotoxicity against Chinese Hamster V79 cells assessed as reduction in cell viability measured after 72 hrs by MTT assay; format: cell-based; details: Cricetulus griseus, V79, 72 h; method in brief: as §1
[6] = tested on: Mycobacterium scrofulaceum; experiment: Antibacterial activity against Mycobacterium scrofulaceum assessed as inhibition of microbial growth incubated for 1 week by MABA method; format: functional; details: 168 h, time 1 weeks; method in brief: as §3
Pseudomonas aeruginosa [7] = experiment: Antibacterial activity against Pseudomonas aeruginosa PAO1 assessed as bacterial growth inhibition measured after 18 hrs by two-fold serial microdilution method; format: functional; method in brief: as §2
[8] = tested on: Mycobacterium tuberculosis; experiment: Antitubercular activity against Mycobacterium tuberculosis Spec.192 assessed as inhibition of microbial growth incubated for 1 week by MABA method; format: functional; details: Mycobacterium tuberculosis, 192, 168 h; time 1 weeks
Method in brief: (§4)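 Microplate Alamar Blue assay in Middlebrook 7H9 broth with 10% OADC. Inoculum from fresh LJ culture was adjusted to McFarland 1 and diluted 1:20. DMSO stocks were two-fold serially diluted to final 0.125–512 µg/ml, with growth and sterile controls. Plates ran 1 week at 37 °C, then Alamar blue was added for 24 h. MIC is the lowest concentration preventing the blue-to-pink change.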

[9] = tested on: Staphylococcus epidermidis; experiment: Antibacterial activity against Staphylococcus epidermidis ATCC 1457 assessed as bacterial growth inhibition measured after 18 hrs by two-fold serial microdilution method; format: functional; method in brief: as §2
Pseudomonas aeruginosa [10] = experiment: Antibacterial activity against Pseudomonas aeruginosa NCTC 6749 assessed as bacterial growth inhibition measured after 18 hrs by two-fold serial microdilution method; format: functional; method in brief: as §2
[11] = tested on: Staphylococcus epidermidis; experiment: Antibacterial activity against Staphylococcus epidermidis ATCC 12228 assessed as bacterial growth inhibition measured after 18 hrs by two-fold serial microdilution method; format: functional; method in brief: as §2
HaCaT [12] = experiment: Cytotoxicity against human HaCaT cells assessed as reduction in cell viability measured after 72 hrs by MTT assay; format: cell-based; method in brief: as §1
Mycobacterium xenopi = experiment: Antibacterial activity against Mycobacterium xenopi assessed as inhibition of microbial growth incubated for 1 week by MABA method; format: functional; details: 168 h, time 1 weeks; method in brief: as §3
HaCaT [13] = experiment: Cytotoxicity against human HaCaT cells assessed as reduction in cell viability at 100 uM measured after 72 hrs by MTT assay; format: cell-based; method in brief: as §1
Klebsiella pneumoniae = experiment: Antibacterial activity against Klebsiella pneumoniae ATCC 10031 assessed as bacterial growth inhibition measured after 18 hrs by two-fold serial microdilution method; format: functional; method in brief: as §2
Proteus vulgaris = experiment: Antibacterial activity against Proteus vulgaris NCTC 4635 assessed as bacterial growth inhibition measured after 18 hrs by two-fold serial microdilution method; format: functional; method in brief: as §2
Mycobacterium avium = experiment: Antimycobacterial activity against Mycobacterium avium assessed as inhibition of microbial growth incubated for 1 week by MABA method; format: functional; details: 168 h, time 1 weeks; method in brief: as §4
Mycobacterium kansasii = experiment: Antibacterial activity against Mycobacterium kansasii assessed as inhibition of microbial growth incubated for 1 week by MABA method; format: functional; details: 168 h, time 1 weeks; method in brief: as §3
Staphylococcus aureus [14] = experiment: Antibacterial activity against Staphylococcus aureus NCTC 4163 assessed as bacterial growth inhibition measured after 18 hrs by two-fold serial microdilution method; format: functional; method in brief: as §2
Escherichia coli = experiment: Antibacterial activity against Escherichia coli ATCC 25922 assessed as bacterial growth inhibition measured after 18 hrs by two-fold serial microdilution method; format: functional; method in brief: as §2
[15] = tested on: Mycobacterium tuberculosis; experiment: Antitubercular activity against Mycobacterium tuberculosis H37Rv ATCC 25618 assessed as inhibition of microbial growth incubated for 1 week by MABA method; format: functional; details: H37Rv ATCC 25618, 168 h, time 1 weeks; method in brief: as §4
[16] = tested on: Mycobacterium intracellulare; experiment: Antimycobacterial activity against Mycobacterium intracellulare assessed as inhibition of microbial growth incubated for 1 week by MABA method; format: functional; details: 168 h, time 1 weeks; method in brief: as §3

SMILES | Activity (V79 [1]) | MIC (Staphylococcus aureus [2]) [µg/mL] | MIC [3] [µg/mL] | MIC [4] [µg/mL] | IC50 (V79 [5]) [µM] | MIC [6] [µg/mL] | MIC (Pseudomonas aeruginosa [7]) [µg/mL] | MIC [8] [µg/mL] | MIC [9] [µg/mL] | MIC (Pseudomonas aeruginosa [10]) [µg/mL] | MIC [11] [µg/mL] | IC50 (HaCaT [12]) [µM] | MIC (Mycobacterium xenopi) [µg/mL] | Activity (HaCaT [13]) | MIC (Klebsiella pneumoniae) [µg/mL] | MIC (Proteus vulgaris) [µg/mL] | MIC (Mycobacterium avium) [µg/mL] | MIC (Staphylococcus aureus [14]) [µg/mL] | MIC (Escherichia coli) [µg/mL] | MIC [15] [µg/mL] | also measured
COc1ccc(-n2nnnc2Nc2ccccc2Br)cc1 | Non-Toxic | 256 (≈ 739 µM) | 256 (≈ 739 µM) | 256 | 239 | 256 | > 256 | 64 | 256 (≈ 739 µM) | > 256 | 128 (≈ 370 µM) | 137 | 512 | Non-Toxic | > 256 | > 256 | 256 | 256 (≈ 739 µM) | > 256 | 64 | MIC (Mycobacterium kansasii): 512 µg/mL; MIC [16]: 128 µg/mL
COc1ccc(-n2nnnc2Nc2ccccc2F)cc1 | Non-Toxic | > 256 | > 256 |  | 115 |  | > 256 | 16 | > 256 | > 256 | > 256 | 111 |  | Non-Toxic | > 256 | > 256 |  | > 256 | > 256 | 16 | 
COc1ccc(-n2nnnc2Nc2cccc(Cl)c2)cc1 | Non-Toxic | > 256 | > 256 | 256 | 243 | 512 | > 256 | 32 | > 256 | > 256 | > 256 | 141 | > 512 | Non-Toxic | > 256 | > 256 | 256 | > 256 | > 256 | 32 | MIC (Mycobacterium kansasii): 512 µg/mL; MIC [16]: 128 µg/mL
COc1ccc(-n2nnnc2Nc2ccccc2Cl)cc1 | Non-Toxic | 32 (≈ 106 µM) | 256 (≈ 848 µM) | 256 | 246 | 32 | > 256 | 8 | 64 (≈ 212 µM) | > 256 | 128 (≈ 424 µM) | 134 | 512 | Non-Toxic | > 256 | 64 (≈ 212 µM) | 128 | 32 (≈ 106 µM) | > 256 | 8 | MIC (Mycobacterium kansasii): 512 µg/mL; MIC [16]: 128 µg/mL
COc1ccc(-n2nnnc2Nc2ccc(Cl)cc2)cc1 | Non-Toxic | 128 (≈ 424 µM) | 128 (≈ 424 µM) | > 512 | 245 | > 512 | > 256 | 16 | 128 (≈ 424 µM) | > 256 | 64 (≈ 212 µM) | 143 | 512 | Non-Toxic | > 256 | 128 (≈ 424 µM) | > 512 | 128 (≈ 424 µM) | > 256 | 16 | MIC (Mycobacterium kansasii): > 512 µg/mL; MIC [16]: 32 µg/mL
COc1ccc(Nc2nnnn2-c2ccccc2F)cc1 | Non-Toxic | 64 (≈ 224 µM) | 64 (≈ 224 µM) | 256 | 212 | 32 | 256 (≈ 897 µM) | 16 | 64 (≈ 224 µM) | 256 (≈ 897 µM) | 64 (≈ 224 µM) | 122 | 128 | Non-Toxic | 256 (≈ 897 µM) | 256 (≈ 897 µM) | 256 | 64 (≈ 224 µM) | 256 (≈ 897 µM) | 16 | MIC (Mycobacterium kansasii): 256 µg/mL; MIC [16]: 128 µg/mL
COc1ccc(-n2nnnc2Nc2ccc(F)cc2)cc1 | Non-Toxic | 128 (≈ 449 µM) | 128 (≈ 449 µM) | 512 | 236 | 32 | > 256 | 32 | 128 (≈ 449 µM) | 128 (≈ 449 µM) | 64 (≈ 224 µM) | 155 | > 512 | Non-Toxic | > 256 | 128 (≈ 449 µM) | 256 | 128 (≈ 449 µM) | > 256 | 32 | MIC (Mycobacterium kansasii): 512 µg/mL; MIC [16]: 16 µg/mL
O=C(O)c1cn(C2CC2)c2cc(N3CCNCC3)c(F)cc2c1=O [CIPROFLOXACIN] |  |  | 0.0625 (≈ 0.189 µM) |  |  |  |  |  | 0.125 (≈ 0.377 µM) |  | 0.125 (≈ 0.377 µM) |  |  |  | < 0.0625 | < 0.0625 |  |  | < 0.0625 |  | 
COc1cccc2c1C(=O)c1c(O)c3c(c(O)c1C2=O)C[C@@](O)(C(=O)CO)C[C@@H]3O[C@H]1C[C@H](N)[C@H](O)[C@H](C)O1 [DOXORUBICIN] |  |  |  |  | 2.21 |  |  |  |  |  |  | 0.23 |  |  |  |  |  |  |  |  | 
